Measured values from EPA's CvTdb concentration-time database.

Columns and labels:
Rat [1] = experiment: concentration in brain after dosing; conditions: 1.5 h; dosed: 2-Methyltetrahydrofuran; 40 mg/kg; iv; Male; Harlan Sprague Dawley
Rat [2] = experiment: concentration in plasma after dosing; conditions: 0.2 h; dosed: 2-Methyltetrahydrofuran; 40 mg/kg; iv; Male; Harlan Sprague Dawley
Rat [3] = experiment: concentration in brain after dosing; conditions: 1.5 h; dosed: 2-Methyltetrahydrofuran; 40 mg/kg; iv; Male; Harlan Sprague Dawley; remark: listed apart in the source
Rat [4] = experiment: concentration in brain after dosing; conditions: 4 h; dosed: 2-Methyltetrahydrofuran; 40 mg/kg; iv; Male; Harlan Sprague Dawley
Rat [5] = experiment: concentration in plasma after dosing; conditions: dosed: 678-39-7, 40 mg/kg, iv, Male, F344
Rat [6] = experiment: concentration in plasma after dosing; conditions: dosed: 678-39-7, 12 mg/kg, iv, Male, F344
Rat [7] = experiment: concentration in plasma after dosing; conditions: dosed: 678-39-7, 40 mg/kg, iv, Male, F344; remark: listed apart in the source
Rat [8] = experiment: concentration in plasma after dosing; conditions: 192 h; dosed: 678-39-7; 12 mg/kg; iv; Male; F344
Rat [9] = experiment: concentration in brain after dosing; conditions: 0.5 h; dosed: Fluorotelomer alcohol 8+2; 80 mg/kg; oral; Female; Harlan Sprague Dawley
Rat [10] = experiment: concentration in plasma after dosing; conditions: 0.25 h; dosed: 678-39-7; 12 mg/kg; iv; Male; F344
Rat [11] = experiment: concentration in plasma after dosing; conditions: 1 h; dosed: Gemfibrozil; 4.29 mg/kg; oral; Male; Sprague-Dawley
Rat [12] = experiment: concentration in plasma after dosing; conditions: 5 min; dosed: Gemfibrozil; 100 mg/kg; oral; Male; Sprague-Dawley
Rat [13] = experiment: concentration in plasma after dosing; conditions: 4 h; dosed: Gemfibrozil; 4.29 mg/kg; oral; Male; Sprague-Dawley
Rat [14] = experiment: concentration in liver after dosing; conditions: 1 h; dosed: Perfluorohexanoic Acid; 80 mg/kg; oral; Male; Harlan Sprague Dawley
Rat [15] = experiment: concentration in brain after dosing; conditions: 1 h; dosed: Perfluorohexanoic Acid; 80 mg/kg; oral; Male; Harlan Sprague Dawley
Rat [16] = experiment: concentration in plasma after dosing; conditions: dosed: Perfluorohexanoic Acid, 80 mg/kg, oral, Male, Harlan Sprague Dawley
Rat [17] = experiment: concentration in brain after dosing; conditions: 3 h; dosed: Perfluorohexanoic Acid; 80 mg/kg; oral; Male; Harlan Sprague Dawley
Rat [18] = experiment: concentration in liver after dosing; conditions: 24 h; dosed: Perfluorooctane Sulfonate; 2 mg/kg; oral; Female; Harlan Sprague Dawley
Rat [19] = experiment: concentration in liver after dosing; conditions: 1848 h; dosed: Perfluorooctane Sulfonate; 20 mg/kg; oral; Male; Harlan Sprague Dawley
Rat [20] = experiment: concentration in liver after dosing; conditions: 24 h; dosed: Perfluorooctane Sulfonate; 2 mg/kg; oral; Female; Harlan Sprague Dawley; remark: listed apart in the source
Rat [21] = experiment: concentration in plasma after dosing; conditions: dosed: Perfluorooctane Sulfonate, 2 mg/kg, iv, Female, F344
Rat [22] = experiment: concentration in plasma after dosing; conditions: dosed: Perfluorooctane Sulfonate, 2 mg/kg, iv, Male, F344
Rat [23] = experiment: concentration in brain after dosing; conditions: 864 h; dosed: Perfluorooctane Sulfonate; 20 mg/kg; oral; Male; Harlan Sprague Dawley
Rat [24] = experiment: concentration in plasma after dosing; conditions: dosed: Perfluorooctane Sulfonate, 2 mg/kg, iv, Female, F344; remark: listed apart in the source
Rat [25] = experiment: concentration in kidney after dosing; conditions: 24 h; dosed: Perfluorooctane Sulfonate; 2 mg/kg; oral; Female; Harlan Sprague Dawley
Rat [26] = experiment: concentration in kidney after dosing; conditions: 3360 h; dosed: Perfluorooctane Sulfonate; 20 mg/kg; oral; Male; Harlan Sprague Dawley
Rat [27] = experiment: concentration in brain after dosing; conditions: 6 h; dosed: Perfluorooctane Sulfonate; 20 mg/kg; oral; Male; Harlan Sprague Dawley
Rat [28] = experiment: concentration in liver after dosing; conditions: 6 h; dosed: Perfluorooctane Sulfonate; 20 mg/kg; oral; Female; F344
Rat [29] = experiment: concentration in liver after dosing; conditions: 24 h; dosed: Perfluorooctane Sulfonate; 2 mg/kg; oral; Female; Harlan Sprague Dawley; remark: listed apart in the source
Rat [30] = experiment: concentration in kidney after dosing; conditions: 3360 h; dosed: Perfluorooctane Sulfonate; 2 mg/kg; oral; Female; Harlan Sprague Dawley
Rat [31] = experiment: concentration in kidney after dosing; conditions: 1848 h; dosed: Perfluorooctane Sulfonate; 20 mg/kg; oral; Male; Harlan Sprague Dawley
human = experiment: concentration in blood after dosing; negative times count back from the end of exposure; conditions: dosed: trichloroethylene, 100 ppm, inhalation, person
How it was run: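 Points were largely digitised from plot screenshots with WebPlotDigitizer or otherwise copied from tables, and they remain in the units each source reported. They come from published in vivo toxicokinetic studies and two structured collections. Sampling and analytical methods follow each source and were often not reported.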

CC1CCCO1 (stereo not drawn) [2-Methyltetrahydrofuran]
Conditions	concentration in brain [ng/mL]	concentration in plasma [ng/mL]
Rat [1]	2800	–
Rat [2]	–	35700
Rat [3]	6260	–
Rat [4]	1660	–

O=C(O)CCC(F)(F)C(F)(F)C(F)(F)C(F)(F)C(F)(F)C(F)(F)C(F)(F)F [Fluorotelomer acid 7+3]
Conditions	concentration in plasma [ng/mL]
Rat [5], 0.25 h	84.2
Rat [5], 6 h	820
Rat [6], 1 h	601
Rat [6], 6 h	432
Rat [7], 3 h	3090
Rat [7], 5 min	25.4

Conditions	concentration in brain [ng/g]	concentration in plasma [ng/mL]
Rat [8]	–	8.6
Rat [9]	114	–
Rat [10]	–	51.7

Cc1ccc(C)c(OCCCC(C)(C)C(=O)O)c1 [Gemfibrozil]
Conditions	concentration in plasma [ng/mL]
Rat [11]	258
Rat [12]	1930
Rat [13]	238

O=C(O)C(F)(F)C(F)(F)C(F)(F)C(F)(F)C(F)(F)F [Perfluorohexanoic Acid]
Conditions	concentration in brain [ng/g]	concentration in liver [ng/g]
Rat [14]	–	88800
Rat [15]	2830	–
Rat [17]	1460	–

Rat [16]
Conditions	concentration in plasma [ng/mL]
0.25 h	156000
24 h	416

O=S(=O)([O-])C(F)(F)C(F)(F)C(F)(F)C(F)(F)C(F)(F)C(F)(F)C(F)(F)C(F)(F)F [Perfluorooctane Sulfonate]
Conditions	concentration in brain [ng/g]	concentration in kidney [ng/g]	concentration in liver [ng/g]
Rat [18]	–	–	30300
Rat [19]	–	–	37900
Rat [20]	–	–	20600
Rat [23]	2500	–	–
Rat [25]	–	8400	–
Rat [26]	–	10400	–
Rat [27]	4440	–	–
Rat [28]	–	–	139000
Rat [29]	–	–	29400
Rat [30]	–	1070	–
Rat [31]	–	25300	–

Conditions	concentration in plasma [ng/mL]
Rat [21], 1 h	4870
Rat [21], 528 h	2180
Rat [22], 12 h	4020
Rat [22], 1200 h	875
Rat [24], 5 min	5510
Rat [24], 24 h	4250
Rat [24], 1704 h	232

ClC=C(Cl)Cl [trichloroethylene]
human
Conditions	concentration in blood [ng/mL]
0 h, duration: 6 hr	1310
0.2145 h, duration: 4 hr	2070
0.2337 h, duration: 4 hr	1290
0.4864 h, duration: 4 hr	1450
0.9849 h, duration: 4 hr	714
0.9924 h, duration: 4 hr	513
1.967 h, duration: 4 hr	333
1.979 h, duration: 4 hr	268
3.961 h, duration: 4 hr	170
18 h, duration: 6 hr	1100
22 s, duration: 4 hr	1870
24 h, duration: 6 hr	562
29.5 min, duration: 4 hr	851
42 h, duration: 6 hr	1490
48 h, duration: 6 hr	1230
66 h, duration: 6 hr	2060
72 h, duration: 6 hr	1320
90 h, duration: 6 hr	1660
96 h, duration: 6 hr	1370
160 h, duration: 6 hr	921

concentration in blood [ng/mL], human, during exposure
Conditions	-6 h	-3.502 h	-3.499 h	-3.014 h	-3.003 h	-2.006 h	-1.997 h	-1.011 h	-1.009 h
duration: 4 hr	–	1670	881	1250	2120	2530	1520	1690	2830
duration: 6 hr	11.9	–	–	–	–	–	–	–	–
